Measurements: ChEMBL document CHEMBL1152572, “Synthesis and antimalarial activity of new chloroquine analogues carrying a multifunctional linear side chain” (Bioorg Med Chem, 2009)

Assays:
Plasmodium falciparum [1] = test: Antiplasmodial activity against chloroquine-sensitive Plasmodium falciparum HB3 assessed as SYBR Green 1 fluorescence emission after 72 hrs; type: functional, organism-based; details: HB3, 72 h
How it was run: (§1)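 Sorbitol-synchronized P. falciparum cultures (>95% ring stage) exposed to serial drug dilutions in complete medium at 0.5% parasitemia, 1% hematocrit final. Incubated 72 h, 37 °C. SYBR Green I then added, 1 h at 37 °C. Fluorescence read at 530 nm emission, 490 nm excitation. Each dilution run in triplicate; IC50 averaged from at least two separate assays.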

Plasmodium falciparum [2] = test: Antiplasmodial activity against chloroquine-resistant Plasmodium falciparum Dd2 assessed as SYBR Green 1 fluorescence emission after 72 hrs; type: functional, organism-based; details: Dd2, 72 h; how it was run: as §1
[3] = Resistance index, ratio IC50 for chloroquine-resistant Plasmodium falciparum Dd2 to IC50 for chloroquine-sensitive Plasmodium falciparum HB3; type: functional

## CCN(CC)CCCN(CC)CCCOc1ccnc2cc(Cl)ccc12
Plasmodium falciparum [1]
  IC50: 77.5 nM
Plasmodium falciparum [2]
  IC50: 108 nM
[3]
  Ratio IC50: 1.4

## CCN(CC)CCCCCC(=O)NCCNc1ccnc2cc(Cl)ccc12
Plasmodium falciparum [1]
  IC50: 287 nM
Plasmodium falciparum [2]
  IC50: 2700 nM
[3]
  Ratio IC50: 9.4

## CCN(CC)CCCN(CC)CCOc1ccnc2cc(Cl)ccc12
Plasmodium falciparum [1]
  IC50: 321 nM
Plasmodium falciparum [2]
  IC50: 409 nM
[3]
  Ratio IC50: 1.3

## CCN(CC)CCCCCNCCNc1ccnc2cc(Cl)ccc12
Plasmodium falciparum [1]
  IC50: 28.9 nM
Plasmodium falciparum [2]
  IC50: 459 nM
[3]
  Ratio IC50: 15.9

## CCN(CC)CCCNCCCOc1ccnc2cc(Cl)ccc12
Plasmodium falciparum [1]
  IC50: 19.7 nM
Plasmodium falciparum [2]
  IC50: 240 nM
[3]
  Ratio IC50: 12.2

## CCN(CC)CCCCCN(CC)CCNc1ccnc2cc(Cl)ccc12
Plasmodium falciparum [1]
  IC50: 8.9 nM
Plasmodium falciparum [2]
  IC50: 38.7 nM
[3]
  Ratio IC50: 4.3

## CCN(CC)CCCC(=O)NCCNc1ccnc2cc(Cl)ccc12
Plasmodium falciparum [1]
  IC50: 225 nM
Plasmodium falciparum [2]
  IC50: 1190 nM
[3]
  Ratio IC50: 5.3

## CCN(CC)CCN(CC)CCNc1ccnc2cc(Cl)ccc12
Plasmodium falciparum [1]
  IC50: 5 nM
Plasmodium falciparum [2]
  IC50: 53 nM
[3]
  Ratio IC50: 10.5

## CCN(CC)CCC(=O)NCCNc1ccnc2cc(Cl)ccc12
[3]
  Ratio IC50: 24.1

## CCN(CC)CC(=O)NCCNc1ccnc2cc(Cl)ccc12
Plasmodium falciparum [1]
  IC50: 715 nM
Plasmodium falciparum [2]
  IC50: 3360 nM
[3]
  Ratio IC50: 4.7

## CCN(CC)CCC(=O)NCCOc1ccnc2cc(Cl)ccc12
Plasmodium falciparum [1]
  IC50: 1710 nM
Plasmodium falciparum [2]
  IC50: 1460 nM
[3]
  Ratio IC50: 0.9

## CCN(CC)CCNCCNc1ccnc2cc(Cl)ccc12
Plasmodium falciparum [1]
  IC50: 10.8 nM
Plasmodium falciparum [2]
  IC50: 1570 nM
[3]
  Ratio IC50: 145

## CCN(CC)CCCCCCNCCNc1ccnc2cc(Cl)ccc12
Plasmodium falciparum [1]
  IC50: 68.9 nM
Plasmodium falciparum [2]
  IC50: 231 nM
[3]
  Ratio IC50: 3.4

## CCN(CC)CCCCC(=O)NCCNc1ccnc2cc(Cl)ccc12
Plasmodium falciparum [1]
  IC50: 228 nM
Plasmodium falciparum [2]
  IC50: 1190 nM
[3]
  Ratio IC50: 5.2

## CCN(CC)CCCCNCCNc1ccnc2cc(Cl)ccc12
Plasmodium falciparum [1]
  IC50: 30.7 nM
Plasmodium falciparum [2]
  IC50: 1270 nM
[3]
  Ratio IC50: 41.5

## CCN(CC)CCCNCCOc1ccnc2cc(Cl)ccc12
Plasmodium falciparum [1]
  IC50: 94.6 nM
Plasmodium falciparum [2]
  IC50: 214 nM
[3]
  Ratio IC50: 2.3

## CCN(CC)CCCCN(CC)CCNc1ccnc2cc(Cl)ccc12
Plasmodium falciparum [1]
  IC50: 5.1 nM
Plasmodium falciparum [2]
  IC50: 36.2 nM
[3]
  Ratio IC50: 7.1

## CCN(CC)CCN(CCNc1ccnc2cc(Cl)ccc12)CCN(CC)CC
Plasmodium falciparum [1]
  IC50: 7 nM
Plasmodium falciparum [2]
  IC50: 151 nM
[3]
  Ratio IC50: 21.5

## CCN(CC)CCCCCCN(CC)CCNc1ccnc2cc(Cl)ccc12
Plasmodium falciparum [1]
  IC50: 5 nM
Plasmodium falciparum [2]
  IC50: 19.9 nM
[3]
  Ratio IC50: 4

## CCN(CC)CCC(=O)NCCCOc1ccnc2cc(Cl)ccc12
Plasmodium falciparum [1]
  IC50: 2320 nM
Plasmodium falciparum [2]
  IC50: 752 nM
[3]
  Ratio IC50: 0.3
